Data from PubChem BioAssay.
Results filed as inconclusive are left out.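 Rule for the calls, unless noted: active = RAM network inhibition above 8.4% in each of two replicates, 3 SD over the compound average; inconclusive = above 8.4% inhibition in only one replicate; inactive = 8.4% inhibition or less in each replicate.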

Tests used:
[1] = S. cerevisiae growth inhibition in permissive medium (OD615), pilot counter-assay for S. cerevisiae lifespan shortening project, permissive growth control (AID 705;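 active = growth inhibition above 25% in both replicates, a cutoff set 3 SD above the mean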); conditions: OD615, 24 h, at 10 µM, stronger effect = higher value
In short: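 Material: engineered DeaD yeast; compound dosing: one dose 10 µM, DMSO 0.25% final; measure: yeast growth inhibition indicated by reduced 24 h OD615; detection: OD615 turbidity read; incubation: cells pre-grown 4 h, then 24 h compound exposure, 30 °C humidified; medium: permissive synthetic complete medium with raffinose and galactose carbon sources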

[2] = S. cerevisiae growth inhibition in restrictive medium, OD615, pilot screen, restrictive growth control, yeast lifespan reduction project (AID 706;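 active = growth inhibition above a set limit, 3 SD over mean compound inhibition, in both replicates, cut at about 43% in these data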;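 note: modified DeaD lifespan yeast strain shifted to restrictive glucose medium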); conditions: OD615, 48 h, at 10 µM, stronger effect = higher value
In short: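 material = engineered S. cerevisiae DeaD strain | medium = glucose-based CSMM-D restrictive medium | times = 4 h pre-incubation, 48 h exposure at 30 °C | technique = OD615 absorbance reading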

[3] = doxorubicin toxicity protection in MRP-1 cells – H69AR cells, CellTiter-Glo, duplicate, MRP-1 activator project, pilot screen (AID 807;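 active = viability increase at or above a cutoff of the median across tested compounds plus 3 SD, cut at about 8.5% in these data, passing the limit was not always enough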;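 note: compound pretreatment 18-22 h then 72 h combined with doxorubicin; 0% = doxorubicin alone and 100% = vehicle without doxorubicin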); conditions: H69AR viability with doxorubicin, CellTiter-Glo luminescence; at 10 µM; stronger effect = higher value
[4] = viability of HCT116 without oncogenic beta-catenin – human colon tumor cells, pilot screen (AID 823;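 active = cell viability at or below a set limit in both duplicate runs, the limit being the all-compound median minus 4 SD, cut at about 23% in these data, passing the limit was not always enough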;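 note: 0% = wells killed by 20 µM Hyamine and 100% = untreated DMSO cell wells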); conditions: HCT116 beta-catenin knockout viability, CellTiter-Glo, 60 h; at 10 µM; stronger effect = lower value
[5] = viability of PTEN-null HCT116 cells – cell-based, HCT116 clonal line, CellTiter-Glo, pilot screen (AID 824;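 active = viability at or below 27.92% in each of two runs, the all-compound median minus 4 SD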;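 note: 0% = 20 µM Hyamine control and 100% = vehicle cell control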); conditions: HCT116 PTEN-deleted viability, 60 h, at 10 µM, stronger effect = lower value
[6] = RAM pathway blockade in budding yeast – dse1pr::URA3 reporter, 5-FOA selection, pilot screen (AID 869;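 active = inhibition over a set limit, the all-compound mean plus 3 SD, in both replicate runs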;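 note: 0% = DMSO wells with no growth and 100% = 10 µM 1-NA-PP1 with full growth; RAM network block rescues cells from 5-FOA so hits raise OD615 growth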); conditions: S. cerevisiae dse1pr::URA3 5-FOA growth, OD615, 2 d; at 10 µM; stronger effect = higher value; strain carries analog-sensitive mutant Cbk1 kinase
[7] = RAM signaling pathway blockade in yeast – S. cerevisiae, Pdr1DBD-CYC8 efflux-inhibited sensitized strain, primary screen (AID 1298);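 note: 0% = DMSO untreated cells without growth and 100% = 10 µM 1-NA-PP1 full growth; higher means more yeast growth rescued from 5-FOA killing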; conditions: S. cerevisiae cbk1-as DSE1-URA3 strain, 5-FOA growth OD615, 2 d; at 50 µM; stronger effect = higher value

O=C1c2ccccc2C(O)N1CCN1CCOCC1 (configuration not stated)
inactive: growth inhibition [1] -0.105% | growth inhibition [2] -6.41% | viability increase [3] -1.24% | viability [4] 94.5% | viability [5] 101% | inhibition [6] 2.64% | RAM network inhibition [7] 1.95%

COc1ccc(S(=O)(=O)Cc2ccc(C(=O)NC3CCCC3)o2)cc1
inactive: growth inhibition [1] -0.76% | growth inhibition [2] -12% | viability increase [3] -1.65% | viability [4] 108% | viability [5] 96.3% | inhibition [6] 1.19% | RAM network inhibition [7] 2.65%

Cc1ccc2c(c1)c1cccc3c1n2CCN3CCC(N)=O
inactive: growth inhibition [1] 4.29% | growth inhibition [2] 6.53% | viability increase [3] 1.41% | viability [4] 87.4% | viability [5] 87.2% | inhibition [6] 3.32% | RAM network inhibition [7] 9.34%

CCOC(=O)C(C)Sc1ncnc2nc[nH]c12 (configuration not stated)
inactive: growth inhibition [1] -1.5% | growth inhibition [2] -25.9% | viability increase [3] -1.35% | viability [4] 98.8% | viability [5] 99.2% | inhibition [6] 1.11% | RAM network inhibition [7] 3.25%

CCOC(=O)c1[nH]c2c(c1C)C(=O)CC(c1ccc(N(C)C)cc1)C2 (configuration not stated)
inactive: growth inhibition [1] -3.69% | growth inhibition [2] -0.995% | viability increase [3] -3.6% | viability [4] 77% | viability [5] 71.7% | inhibition [6] 2.3% | RAM network inhibition [7] 1.32%

CCC(NC(=O)c1ccccc1NC(=O)c1ccco1)C(=O)O (configuration not stated)
inactive: growth inhibition [1] -0.94% | growth inhibition [2] -12.6% | viability increase [3] -4.34% | viability [4] 109% | viability [5] 95.7% | inhibition [6] 0.27% | RAM network inhibition [7] 0.73%

CCC(=O)c1ccc(CCCCCC(=O)O)s1
inactive: growth inhibition [1] 4.35% | growth inhibition [2] -7.41% | viability increase [3] -0.1% | viability [4] 98.2% | viability [5] 98.7% | inhibition [6] 1.34% | RAM network inhibition [7] 3.2%

COc1ccc(C2N3CC4(C)CN2CC(C)(C3)C4=O)cc1OC (configuration not stated)
inactive: growth inhibition [1] -1.15% | growth inhibition [2] 2.95% | viability increase [3] -0.5% | viability [4] 102% | viability [5] 103% | inhibition [6] 1.67% | RAM network inhibition [7] 0.11%

CC(c1ccccc1)C1C(C#N)=C(N)OC2=C1C(=O)CCC2 (configuration not stated)
inactive: growth inhibition [1] -19% | growth inhibition [2] -12.4% | viability increase [3] -0.93% | viability [4] 88% | viability [5] 91.3% | inhibition [6] 3.24% | RAM network inhibition [7] 1.95%

O=C1c2oc3ccc(F)cc3c(=O)c2C(c2ccc(F)cc2)N1CCCN1CCOCC1 (configuration not stated)
inactive: growth inhibition [1] -1.14% | growth inhibition [2] 6.59% | viability increase [3] 0.11% | viability [4] 106% | viability [5] 97.5% | inhibition [6] 1.92% | RAM network inhibition [7] -0.47%

CCOC(=O)N1CCN(c2ncnc3nc[nH]c23)CC1
inactive: growth inhibition [1] -8.7% | growth inhibition [2] -10.1% | viability increase [3] -1.85% | viability [4] 109% | viability [5] 106% | inhibition [6] 0.595% | RAM network inhibition [7] 4.23%

CCSC1=C(C#N)C(c2ccccc2C)CC(=O)N1 (configuration not stated)
inactive: growth inhibition [1] -9.12% | growth inhibition [2] -23.4% | viability increase [3] -2.22% | viability [4] 92.5% | viability [5] 87.7% | inhibition [6] 1.98% | RAM network inhibition [7] 4.78%

O=C1c2cccnc2C(=O)N1Cc1ccccc1
inactive: growth inhibition [1] -1.31% | growth inhibition [2] -3.01% | viability increase [3] -0.58% | viability [4] 101% | viability [5] 101% | inhibition [6] 0.015% | RAM network inhibition [7] 0.79%

CCOC(=O)c1ccc(NC(=O)NCCN2CCCCC2)cc1
inactive: growth inhibition [1] -0.03% | growth inhibition [2] -4.93% | viability increase [3] -0.32% | viability [4] 105% | viability [5] 100% | inhibition [6] 1.49% | RAM network inhibition [7] 3.62%

O=C(NC1CCCCCCC1)C1CCC(CNc2c(N3CCCC3)c(=O)c2=O)CC1 (configuration not stated)
inactive: growth inhibition [1] -6.82% | growth inhibition [2] 0.64% | viability increase [3] 0.87% | viability [4] 91.6% | viability [5] 96% | inhibition [6] 0.85% | RAM network inhibition [7] 4.83%

Cn1cccc1Cc1nnc(SCC(=O)NC2CCCC2)n1-c1ccc(F)cc1
inactive: growth inhibition [1] 1.76% | growth inhibition [2] 6.74% | viability increase [3] -2.12% | viability [4] 104% | viability [5] 96.7% | inhibition [6] 0.675% | RAM network inhibition [7] 3.25%

CC1=C(C#N)C2C(/C1=N/O)C2(C)C (configuration not stated)
inactive: growth inhibition [1] -4.15% | growth inhibition [2] -6.87% | viability increase [3] -1.76% | viability [4] 95% | viability [5] 85.3% | inhibition [6] 0.79% | RAM network inhibition [7] 1.21%

Cc1cc(O)c(C=Nc2cccc(Cl)c2)c(=O)o1
inactive: growth inhibition [1] 4.66% | growth inhibition [2] 4.37% | viability increase [3] -3.17% | viability [4] 102% | viability [5] 94.1% | inhibition [6] 3.11% | RAM network inhibition [7] -0.93%

C=CCn1cc(C(=O)NCc2cccnc2)c(=O)c2cc(S(=O)(=O)N(CC)CC)ccc21
inactive: growth inhibition [1] -7.53% | growth inhibition [2] -8.9% | viability increase [3] -3.95% | viability [4] 103% | viability [5] 97% | inhibition [6] 1.33% | RAM network inhibition [7] 0.51%

O=C(Nc1ccc2ccccc2c1)c1cccnc1
inactive: growth inhibition [1] -3.92% | growth inhibition [2] 2.79% | viability increase [3] -3.85% | viability [4] 93.2% | viability [5] 81.5% | inhibition [6] 1.27% | RAM network inhibition [7] 4.91%

CC(C)N(Cc1nc(-c2ccccc2)no1)S(=O)(=O)c1ccccc1
inactive: growth inhibition [1] -10.8% | growth inhibition [2] -9.29% | viability increase [3] 1.67% | viability [4] 89.3% | viability [5] 79.5% | inhibition [6] 0.555% | RAM network inhibition [7] 4.95%

N#CC(c1nc2ccccc2nc1N1CCCC1)S(=O)(=O)c1ccccc1 (configuration not stated)
inactive: growth inhibition [1] -17.2% | growth inhibition [2] -3.85% | viability increase [3] -4.56% | viability [4] 81.9% | viability [5] 84.5% | inhibition [6] 0.815% | RAM network inhibition [7] 5.73%

Cn1cccc1Cc1nnc(SCC(=O)N2CCCCCC2)n1CCc1ccccc1
inactive: growth inhibition [1] 10% | growth inhibition [2] 25.7% | viability increase [3] -1.8% | viability [4] 95.2% | viability [5] 96.1% | inhibition [6] 2.48% | RAM network inhibition [7] 2.94%

CCCCOC(=O)Nc1sc2c(c1C(=O)OC)CCC2
inactive: growth inhibition [1] -6.32% | growth inhibition [2] 6.97% | viability increase [3] -2.72% | viability [4] 96.2% | viability [5] 92.4% | inhibition [6] 0.325% | RAM network inhibition [7] 8.11%

O=C(NCc1ccc(Cl)cc1)c1cccnc1
inactive: growth inhibition [1] -1.45% | growth inhibition [2] 9.27% | viability increase [3] -0.63% | viability [4] 92.8% | viability [5] 93.6% | inhibition [6] 1.8% | RAM network inhibition [7] 0.15%

CCOC(=O)c1c(C)n(C)c2ccc(OCC(O)CN3CCC(C)CC3)cc12 (configuration not stated)
inactive: growth inhibition [1] -1.52% | growth inhibition [2] 4.4% | viability increase [3] -5.47% | viability [4] 70.2% | viability [5] 75.8% | inhibition [6] 0.415% | RAM network inhibition [7] -0.57%

CC(C)(C)NC(=O)C1CN(S(=O)(=O)c2ccccc2)CCN1S(=O)(=O)c1ccccc1 (configuration not stated)
inactive: growth inhibition [1] 5.33% | growth inhibition [2] -4.14% | viability increase [3] -1.07% | viability [4] 97.3% | viability [5] 97.1% | inhibition [6] 2.74% | RAM network inhibition [7] 2.81%

Cc1onc(-c2ccccc2Cl)c1C(=O)NC1CCS(=O)(=O)C1 (configuration not stated)
inactive: growth inhibition [1] -10% | growth inhibition [2] 1.32% | viability increase [3] 1.32% | viability [4] 103% | viability [5] 106% | inhibition [6] 2.96% | RAM network inhibition [7] 3.02%

CCc1nnc(SCc2ccc(OC)c(Br)c2)n1N
inactive: growth inhibition [1] 6.13% | growth inhibition [2] -2.06% | viability increase [3] -0.5% | viability [4] 104% | viability [5] 98.9% | inhibition [6] 0.21% | RAM network inhibition [7] 2.41%

Cc1noc(C)c1S(=O)(=O)N(CC(=O)Nc1ccc2c(c1)OCCO2)c1ccc(C(C)C)cc1
inactive: growth inhibition [1] -19.3% | growth inhibition [2] -5.11% | viability increase [3] -5.12% | viability [4] 56.8% | viability [5] 48.7% | inhibition [6] 1.71% | RAM network inhibition [7] 1.99%

CCC1CCCCN1Cc1nc2c(c(=O)n(C)c(=O)n2C)n1Cc1cccc2ccccc12 (configuration not stated)
inactive: growth inhibition [1] -13.7% | growth inhibition [2] -7.96% | viability increase [3] -1.54% | viability [4] 92.5% | viability [5] 83.1% | inhibition [6] 0.67% | RAM network inhibition [7] 8.51%

O=c1nc2scc(-c3ccccc3)n2c2ccccc12
inactive: growth inhibition [1] -14.7% | growth inhibition [2] -0.83% | viability increase [3] -2.24% | viability [4] 94.1% | viability [5] 97.1% | inhibition [6] 4.32% | RAM network inhibition [7] 7.95%

Cc1ccnc(N2C(=O)c3ccccc3C2Nc2ccccc2Cl)c1 (configuration not stated)
inactive: growth inhibition [1] -15.2% | growth inhibition [2] -17.5% | viability increase [3] 2.73% | viability [4] 84.9% | viability [5] 92.5% | inhibition [6] 1.49% | RAM network inhibition [7] 12.8%

CCCC(=O)N1CC(=O)Nc2ccc(F)cc2C1c1ccccc1 (configuration not stated)
inactive: growth inhibition [1] -5.99% | growth inhibition [2] -15.7% | viability increase [3] -1.01% | viability [4] 111% | viability [5] 92.6% | inhibition [6] 3.18% | RAM network inhibition [7] 3.75%

CC(C)(C)Nc1ncnc2c1cnn2-c1ccccc1
inactive: growth inhibition [1] -3.38% | growth inhibition [2] 17.3% | viability increase [3] 2% | viability [4] 92.3% | viability [5] 90.3% | inhibition [6] 1.31% | RAM network inhibition [7] -2.37%

Nc1cc(C(F)(F)F)ccc1C(=O)O
inactive: growth inhibition [1] 9.88% | growth inhibition [2] 9.9% | viability increase [3] -1.66% | viability [4] 97.3% | viability [5] 95.3% | inhibition [6] 0.43% | RAM network inhibition [7] 0.63%
